Test results: publication PMC7398146 (The Journal of General Physiology, 2020)

How the values were obtained:
hKV7.2/3 = hKV7.2/3 (Homo sapiens, UniProt O43525+O43526); experiment: Two-electrode voltage clamp, hKV7.2/3 in Xenopus oocytes; format: cell-based; conditions: for effect on maximal conductance GMAX (in words) / shift of V50 (in words): 10 µM and 100 µM
Method in brief: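 hKV7.2 and hKV7.3 cRNA (2.5 ng each) were coinjected into Xenopus oocytes, held 2–4 d at 8°C or 16°C, and clamped with two electrodes at rt in HEPES saline, pH 7.4. Holding −80 mV; 2-s steps from −100 to +50 mV in 10-mV increments; tail −30 mV. Boltzmann G(V) fits per oocyte gave ΔV50 and GMAX change. A Hill fit across concentrations gave EC50. Current fold increase was taken per test voltage; mean ± SEM.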

[1] = target: hKV7.2_W236L/hKV7.3_W265L (Homo sapiens, UniProt O43525+O43526, A315T/W236L/W265L); experiment: Two-electrode voltage clamp, tryptophan mutant heteromer; format: cell-based; conditions: 3 µM
Method in brief: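 Human KV7 cRNA (2.5–50 ng per oocyte; mutants made by site-directed mutagenesis) was injected into Xenopus oocytes, which were kept 2–4 d at 8°C or 16°C. Two-electrode clamp was run at rt in 88 mM NaCl/1 mM KCl/15 mM HEPES saline, pH 7.4. Holding −80 mV; 2-s steps from −100 to +50 mV; tail −30 mV. Tail-current Boltzmann G(V) fits used a shared slope, giving per-oocyte ΔV50 and GMAX change; mean ± SEM.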

hKV7.1 = hKV7.1 (Homo sapiens, UniProt P51787); conditions: ref Schenzer et al., 2005; cited from earlier work
Chain of hKV7.1 (P51787 whole entry): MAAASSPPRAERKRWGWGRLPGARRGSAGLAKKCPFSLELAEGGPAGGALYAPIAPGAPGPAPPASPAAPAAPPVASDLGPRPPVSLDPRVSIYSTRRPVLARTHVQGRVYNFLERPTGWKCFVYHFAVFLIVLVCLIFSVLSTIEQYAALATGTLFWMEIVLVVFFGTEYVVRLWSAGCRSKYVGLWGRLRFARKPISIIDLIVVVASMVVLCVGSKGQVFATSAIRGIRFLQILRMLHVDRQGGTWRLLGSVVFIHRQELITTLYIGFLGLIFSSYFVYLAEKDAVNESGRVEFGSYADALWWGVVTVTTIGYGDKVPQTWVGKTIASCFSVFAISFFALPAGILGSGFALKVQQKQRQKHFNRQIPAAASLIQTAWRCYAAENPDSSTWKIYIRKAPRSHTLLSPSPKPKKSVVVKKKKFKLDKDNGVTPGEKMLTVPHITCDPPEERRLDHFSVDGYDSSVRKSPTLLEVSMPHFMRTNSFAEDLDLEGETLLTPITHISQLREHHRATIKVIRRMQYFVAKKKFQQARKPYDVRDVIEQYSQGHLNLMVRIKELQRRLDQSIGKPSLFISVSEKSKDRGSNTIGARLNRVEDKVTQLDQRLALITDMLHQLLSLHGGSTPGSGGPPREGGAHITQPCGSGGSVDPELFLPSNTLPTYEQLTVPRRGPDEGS

[2] = 10 µM, analogues compared with ARA-S

Which results are given for `CCCCC/C=C\C/C=C\C/C=C\C/C=C\CCCC(=O)NCCO` [AEA, N-arachidonoylethanolamine]?
effect on maximal conductance GMAX (in words) (hKV7.2/3): no effect; shift of V50 (in words) (hKV7.2/3): no effect

For `CCOC(=O)Nc1ccc(NCc2ccc(F)cc2)cc1N` [retigabine], which “current fold increase at −60 mV” value (hKV7.2/3; 1 µM alone) is on record?
Its value is “three- to fourfold”.

What about the “increase in GMAX” value (hKV7.2/3; 1 µM alone) of the same molecule?
The value was “did not affect”.

And the “shift in V50 (ΔV50)” value (hKV7.2/3; 1 µM alone)?
Its value is −8.1 ± 0.7 mV.

And the “ΔV50:MAX (maximal shift in V50)” value (hKV7.2/3; from concentration-response curve)?
Its value is −35 mV.

And the “sensitivity (shift in V50)” value [1]?
The value was “insensitive”.

And the “sensitivity of the channel” value (hKV7.1)?
Its value is “insensitive”.

Which results are given for `CCCCC/C=C\C/C=C\C/C=C\C/C=C\CCCC(=O)N[C@H](CO)C(=O)O` (single isomer, unassigned) [D enantiomer of ARA-S, N-arachidonoyl-D-serine]?
effect on GMAX (in words) (hKV7.2/3; [2]): comparable; effect on V50 (in words) (hKV7.2/3; [2]): comparable

For `CCCCC/C=C\C/C=C\C/C=C\C/C=C\CCCC(=O)OC(CO)CO` [2-AG, 2-arachidonoylglycerol], which “effect on maximal conductance GMAX (in words)” value (hKV7.2/3) is on record?
Its value is “no effect”.

And the “shift of V50 (in words)” value (hKV7.2/3)?
Its value is “no effect”.
